High-throughput results: PubChem, several laboratories
SKKanGAS inh = S. pyogenes SKKanGAS growth inhibitors in kanamycin, primary screen, streptokinase expression inhibitor project, SKKanGAS strain, BacTiter-Glo luminescence | 6 h | inhibition, % at 7.5 µM | 1.3% of 300,000 active;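 active means mean replicate score, as percent of positive control median, at least 50; inconclusive means mean below 50 but one replicate at or above 50; inactive means mean and every replicate below 50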;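 further: strain carries kanamycin resistance gene driven by streptokinase promoter and grows in 40 µg/ml kanamycin; loss of luminescence reflects streptokinase promoter inhibition or plain growth inhibition; 0% = median of DMSO wells and 100% = positive control at its reference dose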
Beta cell apopt = inhibitors of cytokine-induced beta cell apoptosis, primary screen, luminescence; protection from apoptosis, % (no concentration beside the values); INS-1E cytokine-induced death, ATP luminescence, 48 h; percent of positive-control rescue, neutral wells zero; 0.8% of 300,000 active; AID 435005, 2010;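 active means Every replicate reaches about 75%, or at least half do and their mean reaches it too, limit read from the data; inconclusive means At least half of replicates reach the limit but their mean does not; inactive means Under half of replicates reach the limit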;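 further: 0% = cytokine-treated negative control wells and 100% = positive control rescue; higher means more ATP so stronger rescue from cytokine killing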
Calb FLC = C. albicans growth inhibition with fluconazole, primary screen, CaCi-2 strain, Alamar Blue fluorescence; 0.57% of 300,000 active; AID 1979, 2009; growth inhibition, % (concentration not given with the values); C. albicans CaCi-2 (fluconazole-resistant clinical isolate) + fluconazole, 48 h;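 active means growth inhibition above about 58% in most replicates, limit read from the data, passing the limit was not always enough; inconclusive means exactly half the replicates above a set limit; inactive means most replicates below a set limit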;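 further: all wells also contain fluconazole at 8 µg/ml as a sub-toxic cotreatment; 0% = median of DMSO wells and 100% = median of geldanamycin control wells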
CSC inhib = cancer stem cell viability inhibitors, primary screen, luminescence; inhibition, % at 7.5 µM; AID 2717, 2010; cancer stem cell-like cells viability; 1.1% of 300,000 active; in the data active means inhibition above about 75%; inconclusive means no clear call, values can overlap the other calls; tested in HMLE shEcad cells
T cruzi inh = inhibitors of intracellular T. cruzi growth, primary screen, luminescence, NIH3T3 host cells | T. cruzi beta-gal in NIH3T3, 90 h | inhibition, % (test concentration not listed) | 1.4% of 300,000 active | AID 1885, 2009;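 active means mean inhibition across valid replicates above about 55%, limit read from the data; inconclusive means mean below that limit but half or more replicates reach it; inactive means mean below it, under half of replicates reach it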;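 further: signal also drops with host cell toxicity which is not excluded here; 0% = plate median of DMSO wells and 100% = zero luminescence signal; higher percent means less beta-gal luminescence so fewer parasites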
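Incubation – ≥90 h infection period, 3 h prior cell attachment · System – NIH/3T3 fibroblasts plus reporter T. cruzi · Doses – compound pinned at 50 nL/well, DMSO · Read-out basis – percent inhibition of parasite-derived β-gal signal · Signal – luminescent β-galactosidase signal after 60 min lysis · Also added – 5000 T. cruzi trypomastigotes/well · Medium – Low-serum DMEM with 2% FBS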
Mdm2 MdmX PPI = inhibitors of human Mdm2-MdmX association, primary screen, cell-based, luminescence, split luciferase, SaOS-2, uHTS; Protein Mdm4 (Homo sapiens) + E3 ubiquitin-protein ligase Mdm2 (Homo sapiens), …; SaOS-2 split-luciferase Mdm2/MdmX complementation; inhibition, % at 8 µM; 3% of 330,000 active;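 active means inhibition of at least 50% at 8 µM in the primary screen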
Target sequence (O15151 whole entry, looked up): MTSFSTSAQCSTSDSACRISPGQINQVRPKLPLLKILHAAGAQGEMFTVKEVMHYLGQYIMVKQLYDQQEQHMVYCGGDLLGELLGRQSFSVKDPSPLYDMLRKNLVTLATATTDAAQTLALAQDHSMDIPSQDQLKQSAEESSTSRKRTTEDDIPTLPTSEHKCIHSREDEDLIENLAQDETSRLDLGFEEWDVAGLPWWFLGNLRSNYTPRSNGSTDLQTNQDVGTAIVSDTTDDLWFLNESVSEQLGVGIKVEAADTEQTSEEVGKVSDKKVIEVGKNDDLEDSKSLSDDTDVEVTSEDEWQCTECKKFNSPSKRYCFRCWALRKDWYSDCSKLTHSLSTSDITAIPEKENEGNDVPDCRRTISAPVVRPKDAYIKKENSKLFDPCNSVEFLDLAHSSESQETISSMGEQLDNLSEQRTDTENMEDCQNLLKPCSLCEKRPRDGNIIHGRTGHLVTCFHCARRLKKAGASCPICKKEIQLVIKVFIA
Target sequence (Q00987 whole entry, looked up): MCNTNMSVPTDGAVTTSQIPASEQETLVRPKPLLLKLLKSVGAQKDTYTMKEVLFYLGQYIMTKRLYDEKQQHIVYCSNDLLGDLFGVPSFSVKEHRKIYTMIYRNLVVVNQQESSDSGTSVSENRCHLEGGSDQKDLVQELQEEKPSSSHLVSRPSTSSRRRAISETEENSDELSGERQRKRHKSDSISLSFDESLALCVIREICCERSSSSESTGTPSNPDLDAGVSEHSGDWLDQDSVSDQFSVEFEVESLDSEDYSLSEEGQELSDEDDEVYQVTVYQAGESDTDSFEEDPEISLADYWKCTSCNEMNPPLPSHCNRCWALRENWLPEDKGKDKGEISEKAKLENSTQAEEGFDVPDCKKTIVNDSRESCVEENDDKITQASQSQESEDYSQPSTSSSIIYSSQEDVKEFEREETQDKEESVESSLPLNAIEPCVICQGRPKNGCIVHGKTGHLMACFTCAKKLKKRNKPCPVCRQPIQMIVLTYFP
Mdm2-MdmX conf = Mdm2-MdmX complex disruptors, retested hits, confirmation, luminescence, single concentration; shares compounds with Mdm2 MdmX PPI; Mdm2-MdmX binding, luminescent assay; 55% of 10,000 active; AID 489028, 2010; inhibition, % at 8 µM; in the data active means inhibition above about 40%
FLuc counter = full-length luciferase signal inhibition, confirmation, counter-screen for Mdm2/MdmX interaction inhibitor project, cell-based, single concentration, SaOS-2 | shares compounds with Mdm2 MdmX PPI | SaOS-2 full-length luciferase counterscreen, luminescence | inhibition, % at 8 µM | 77% of 6,200 active | AID 504607, 2011;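 active means mean inhibition at 8 µM reaching about 37%, which flags the compound as non-specific, limit read from the data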;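 further: p53-null SaOS-2 cells with luciferase driven by a doxycycline-inducible promoter; compound on cells about two nights before reading with doxycycline added after day one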
* marks the source's active call; other numbers are inactive results; ? = inconclusive; · = no result shown. Shown are actives, neighbours in structure and some others; about 5.7% of the full set was active somewhere.

SMILES | SKKanGAS inh | Beta cell apopt | Calb FLC | CSC inhib | T cruzi inh | Mdm2 MdmX PPI | Mdm2-MdmX conf | FLuc counter
Cc1cccc(OC(C)C(=O)Nc2nc(-c3ccncc3)cs2)c1 (stereo not given) | · | · | · | · | · | 11 | · | ·
COc1ccc(NC(=O)CN(C)C(=O)CCCSc2nc3ccccc3[nH]2)cc1 | -3 | -7 | 3 | -3 | 4 | 5 | · | ·
COc1ccc(F)cc1C(=O)C1CCCN(Cc2c[nH]c3ccccc23)C1 (stereo not given) | -4 | -3 | ? | 7 | 48 | 53* | 27 | ·
Cc1ccc(C)c(NC(=O)Cn2nnc(C(=O)NCc3cccs3)c2N)c1 | 0 | 0 | -1 | 19 | -1 | 65* | 12 | ·
Cc1c(C(C)C)c(=O)n(-c2ccc(S(=O)(=O)NC3CCCCC3)cc2)n1C | 2 | 57 | -8 | -15 | -9 | 0 | · | ·
CCOC(=O)c1ccc(CNCc2ccc(C)cc2)cc1 | -5 | -1 | -16 | -3 | 1 | -10 | · | ·
Cc1ccc(S(=O)(=O)N2c3ccccc3OCC2c2ccccc2)cc1 (stereo not given) | 30 | -2 | 23 | 63 | -6 | 56* | 58* | 55*
COC(=O)[C@@H]1CC[C@H](C)[C@@H](c2ccc(C)cc2)N1C(=O)c1ccc(/C=N/O[C@@H](C)c2cn([C@H](CO)Cc3ccccc3)nn2)cc1 | 25 | 4 | 26 | 32 | 62* | 88* | 66* | 51*
c1ccc(C(c2ccccc2)N2CCN(c3nc4ccccc4n4cnnc34)CC2)cc1 | 10 | 108* | 14 | 32 | · | 68* | 18 | ·
CCOc1ccc(S(=O)(=O)Nc2ccc3c(c2)OCO3)cc1 | 1 | 1 | 0 | -10 | 5 | 15 | · | ·
C/C(=N\NC(=O)c1cccc(F)c1)c1ccc(Br)s1 | -17 | 9 | -28 | 50 | 52 | 72* | 49* | 44*
COc1ccc(C2C(C#N)=C(N)Oc3cc(O)ccc32)cc1OC (stereo not given) | -5 | 9 | -6 | -12 | 8 | 17 | · | ·
CC1CCCC(C)N1C(=O)Cn1cnc2cc([N+](=O)[O-])ccc2c1=O (stereo not given) | -6 | 2 | 7 | 7 | 9 | 1 | · | ·
CCOC(=O)C1=C(Nc2ccc(C)cc2)CC(C)(O)C(C(=O)OCC)C1c1ccccc1 (stereo not given) | 11 | 11 | -1 | 38 | 25 | 20 | · | ·
CC1CCCN(c2ncnc3c2cnn3-c2ccc(Cl)cc2)C1 (stereo not given) | -3 | 3 | -2 | 61 | 23 | 96* | 95* | 42*
N#Cc1cc(O)c(-n2nnc3ccccc32)cc1C#N | -7 | · | 17 | -2 | -14 | 16 | · | ·
COc1ccc2cc(C(=O)N3CCCC(Nc4ccc(F)cc4)C3)n(C)c2c1 (stereo not given) | 9 | -3 | 13 | 1 | -2 | -7 | · | ·
O=C(CN1C(=O)/C(=C\c2ccco2)SC1=S)Nc1ccc(O)cc1C(=O)O | 2 | 0 | 2 | -8 | -11 | 13 | · | ·
CCN(Cc1ccccc1)S(=O)(=O)c1ccc(C(=O)N(CCCN(C)C)c2nc3cc4c(cc3s2)OCCO4)cc1 | 4 | · | -9 | -1 | 51 | 78* | 38 | 77*
CCSc1nc(-c2cccs2)nc2ccccc12 | -6 | -5 | 8 | 20 | -4 | -12 | · | ·
O=C(CCS(=O)(=O)c1ccc(F)cc1)Nc1nc(-c2ccccn2)cs1 | -5 | 2 | 45 | -9 | -13 | 69* | 43* | 39*
C/C=C/c1cc(CN2CCN(c3ccc(OC)cc3)CC2)c(O)c(OC)c1 | 17 | 4 | 9 | 3 | 13 | 17 | · | ·
CN(C)c1ccc(/C=N/NC(=O)c2cc(-c3ccc4c(c3)OCO4)n[nH]2)cc1 | 13 | · | 2 | 66 | -2 | 52* | 54* | 65*
Cn1c(-c2cccc(OCc3ccccc3)c2)nc2c1c(=O)[nH]c(=O)n2Cc1ccccc1 | · | 10 | · | 6 | · | 85* | 38 | ·
COc1cccc(NC(=O)Nc2nnc(CC(=O)NCc3ccccc3)s2)c1 | -6 | -9 | -2 | -18 | -12 | 56* | 51* | 35
SMILES | SKKanGAS inh | Beta cell apopt | Calb FLC | CSC inhib | T cruzi inh | Mdm2 MdmX PPI | Mdm2-MdmX conf | FLuc counter
CC(C)C[C@H]1CN=C(Nc2ccccc2)N1CCc1cccc(F)c1 | · | -5 | · | 26 | · | 58* | -19 | ·
COc1cccc(-c2nnc3sc(C4CCCCC4)nn23)c1 | 8 | -12 | 5 | 13 | 21 | 85* | 78* | 25
COc1cc(NC(=O)c2ccccc2Cl)c2ncccc2c1 | 5 | -1 | -16 | 51 | 1 | 57* | 50* | 52*
C=CCC[C@@H](Cc1ccc(F)cc1)C(=O)OC[C@@H](Cc1c[nH]c2ccccc12)NC(=O)[C@@H](CC=C)CC(=O)N[C@H](CO)Cc1ccccc1 | · | -3 | · | -13 | · | 11 | · | ·
O=C1C2C3C=CC(C3=C(c3ccccc3)c3ccccc3)C2C(=O)N1CCO (stereo not given) | 5 | 0 | 14 | 1 | 8 | -7 | · | ·
O=C1C(Oc2ccccc2)C(c2cccs2)N1Cc1ccc2c(c1)OCO2 (stereo not given) | 10 | 10 | -23 | 16 | 17 | 10 | · | ·
COc1ccc(CNC(=O)[C@@H](NC(=O)C2CCN(S(=O)(=O)c3ccccc3)CC2)C(C)C)cc1 | -9 | 2 | 2 | 15 | -9 | 29 | · | ·
COc1ccc(NS(=O)(=O)c2cc(NC(=O)c3ccc(=O)[nH]n3)ccc2N2CCOCC2)cc1 | · | 3 | · | · | · | -15 | · | ·
Cc1nn(Cc2c(Cl)cccc2Cl)c(C)c1NC(=O)Cn1nc([N+](=O)[O-])c(Cl)c1C | 0 | -3 | -6 | -12 | 17 | 70* | 4 | ·
CCNc1ccc(C(=O)OCC)cc1NC(=O)c1cccc(N(C)C)c1 | -9 | · | 58 | · | -80 | 58* | 54* | 65*
O=C(CCCN1C(=O)/C(=C/c2cccc(Br)c2)SC1=S)Nc1cccnc1 | 19 | -9 | 50 | -16 | 26 | 78* | 78* | 63*
CCCCCCSc1ccc([C@H]2N[C@@](CC(C)C)(C(=O)OC)[C@H]3C(=O)N(C)C(=O)[C@@H]23)cc1OC | 29 | 7 | 12 | 38 | 51 | 56* | 0 | ·
CC(=O)NC(c1cc(Cl)c2cccnc2c1O)C1CC1 (stereo not given) | · | 87* | · | 110* | · | 53* | 49* | 33
